Laboratory results as given in ChEMBL document CHEMBL1143135, “A structure-activity relationship study and combinatorial synthetic approach of C-terminal modified bifunctional peptides that are delta/mu opioid receptor agonists and neurokinin 1 receptor antagonists” (J Med Chem, 2008).

How the values were obtained:
[1] = Lipophilicity, log D at pH 7.4; assay type: physicochemical; conditions: buffer
Procedure, shortened: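 2 mg peptide in 500 µL 0.05 M HEPES/0.1 M NaCl, pH 7.4, shaken with 500 µL 1-octanol for 12 h at rt. Phases separated by centrifugation and each phase analysed by HPLC at 230 nm.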

[2] = molecular target: Substance-P receptor (Rattus norvegicus) (UniProt P14600); test: Displacement of [3H]substance P from rat NK1 receptor expressed in CHO cells; assay type: cell-based
[3] = molecular target: Substance-P receptor (Homo sapiens, UniProt P25103); test: Displacement of [3H]substance P from human NK1 receptor expressed in CHO cells; assay type: cell-based
[4] = molecular target: Substance-P receptor (Rattus norvegicus) (UniProt P14600); test: Displacement of [3H]substance P from rat NK1 receptor expressed in CHO cells at 1 uM; assay type: cell-based
[5] = molecular target: Substance-P receptor (Cavia porcellus) (UniProt P30547); test: Antagonist activity at NK1 receptor in Hartley guinea pig isolated ileum assessed as inhibition of substance P-induced muscle contraction; assay type: functional, tissue-based
Procedure, shortened: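 Guinea pig ileum LMMP preparation in 1 µM naloxone. Full substance P concentration–response curves run with and without test compound; maximal substance P peak taken as 100%. Ke is the antagonist concentration that halves substance P activity, from at least four tissues.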

Sequence of Substance-P receptor (P25103 whole entry): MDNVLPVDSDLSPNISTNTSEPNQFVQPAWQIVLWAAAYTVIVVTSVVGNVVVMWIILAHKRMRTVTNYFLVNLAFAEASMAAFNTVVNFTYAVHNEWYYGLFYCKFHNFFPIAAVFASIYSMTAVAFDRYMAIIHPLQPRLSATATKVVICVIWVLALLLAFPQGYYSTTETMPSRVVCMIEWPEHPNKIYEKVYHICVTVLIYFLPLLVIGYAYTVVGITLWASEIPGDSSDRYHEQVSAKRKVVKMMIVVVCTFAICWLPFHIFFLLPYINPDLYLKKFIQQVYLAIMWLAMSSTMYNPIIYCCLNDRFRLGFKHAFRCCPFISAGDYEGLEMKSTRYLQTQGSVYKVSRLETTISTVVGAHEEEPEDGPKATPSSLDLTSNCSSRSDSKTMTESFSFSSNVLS
Sequence of Substance-P receptor (Rattus norvegicus) (P14600 whole entry): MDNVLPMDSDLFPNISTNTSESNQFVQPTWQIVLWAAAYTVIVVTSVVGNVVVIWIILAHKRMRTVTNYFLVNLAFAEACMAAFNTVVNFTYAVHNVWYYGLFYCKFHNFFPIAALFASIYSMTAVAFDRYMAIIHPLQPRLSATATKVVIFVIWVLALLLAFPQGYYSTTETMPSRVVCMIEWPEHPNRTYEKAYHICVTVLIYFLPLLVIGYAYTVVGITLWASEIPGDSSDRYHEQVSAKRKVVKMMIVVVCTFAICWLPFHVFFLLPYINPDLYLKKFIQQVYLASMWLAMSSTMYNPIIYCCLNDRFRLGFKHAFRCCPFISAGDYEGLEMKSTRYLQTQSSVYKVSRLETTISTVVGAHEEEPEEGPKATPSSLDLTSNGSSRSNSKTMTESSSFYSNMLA
Sequence of Substance-P receptor (Cavia porcellus) (P30547 whole entry): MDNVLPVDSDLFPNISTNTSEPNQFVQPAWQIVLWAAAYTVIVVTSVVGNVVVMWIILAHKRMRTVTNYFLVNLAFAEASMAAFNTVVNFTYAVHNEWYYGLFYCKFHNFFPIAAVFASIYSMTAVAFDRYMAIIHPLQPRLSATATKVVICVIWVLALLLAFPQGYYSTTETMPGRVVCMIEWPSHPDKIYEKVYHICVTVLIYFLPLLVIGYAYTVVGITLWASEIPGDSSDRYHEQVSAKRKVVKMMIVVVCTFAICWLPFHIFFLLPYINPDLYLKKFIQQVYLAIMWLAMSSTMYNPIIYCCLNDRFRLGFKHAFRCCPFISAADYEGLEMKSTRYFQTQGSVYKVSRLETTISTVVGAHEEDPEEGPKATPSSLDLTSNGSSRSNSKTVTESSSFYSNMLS

## CC(C)C[C@H](NC(=O)[C@@H]1CCCN1C(=O)[C@H](Cc1ccccc1)NC(=O)CNC(=O)[C@@H](C)NC(=O)[C@@H](N)Cc1ccc(O)cc1)C(=O)N[C@@H](Cc1c[nH]c2ccccc12)C(=O)OCc1ccccc1
[1]
  logD: 3.8
[2]
  logIC50: -6.1
[3]
  logIC50: -6.7

## CC(C)C[C@H](NC(=O)[C@@H]1CCCN1C(=O)[C@H](Cc1ccccc1)NC(=O)CNC(=O)[C@@H](C)NC(=O)[C@@H](N)Cc1ccc(O)cc1)C(=O)N[C@@H](Cc1c[nH]c2ccccc12)C(=O)NCc1ccccc1
[1]
  logD: 3.3
[4]
  inhibition: 30%
[3]
  logIC50: -7.5
[5]
  Ke: 26 nM

## CC(C)C[C@H](NC(=O)[C@@H]1CCCN1C(=O)[C@H](Cc1ccccc1)NC(=O)CNC(=O)[C@@H](C)NC(=O)[C@@H](N)Cc1ccc(O)cc1)C(=O)N[C@@H](Cc1c[nH]c2ccccc12)C(=O)N(C)Cc1cc(C(F)(F)F)cc(C(F)(F)F)c1
[2]
  logIC50: -7.7
[3]
  logIC50: -8.5

## CC(C)C[C@H](NC(=O)[C@@H]1CCCN1C(=O)[C@H](Cc1ccccc1)NC(=O)CNC(=O)[C@@H](C)NC(=O)[C@@H](N)Cc1ccc(O)cc1)C(=O)N[C@@H](Cc1c[nH]c2ccccc12)C(=O)OCc1cc(C(F)(F)F)cc(C(F)(F)F)c1
[2]
  logIC50: -8.3
[3]
  Ki: 0.046 nM
  logIC50: -10
[5]
  Ke: 3.6 nM

## CC(C)C[C@H](NC(=O)[C@@H]1CCCN1C(=O)[C@H](Cc1ccccc1)NC(=O)CNC(=O)[C@@H](C)NC(=O)[C@@H](N)Cc1ccc(O)cc1)C(=O)N[C@@H](Cc1c[nH]c2ccccc12)C(=O)NCc1cc(C(F)(F)F)cc(C(F)(F)F)c1
[2]
  logIC50: -7
[3]
  logIC50: -8.9

## CC(C)C[C@H](NC(=O)[C@@H]1CCCN1C(=O)[C@H](Cc1ccccc1)NC(=O)CNC(=O)[C@@H](C)NC(=O)[C@@H](N)Cc1ccc(O)cc1)C(=O)N[C@@H](Cc1c[nH]c2ccccc12)C(=O)N(C)Cc1ccccc1
[1]
  logD: 3.5
[4]
  inhibition: 33%
[3]
  logIC50: -8.5
